# Results from ChEMBL document CHEMBL2321814, “Sulfocoumarins (1,2-benzoxathiine-2,2-dioxides): a class of potent and isoform-selective inhibitors of tumor-associated carbonic anhydrases” (J Med Chem, 2013).
# Calls of active or inactive are those of the source. No cut-off for these calls is given here.
# Tests used:
# Carbonic anhydrase 9 [1] = target: T1, Carbonic anhydrase 9 (Homo sapiens, UniProt Q16790); assay: Inhibition of human recombinant transmembrane CA9 catalytic domain after 15 mins by stopped-flow CO2 hydration method
# Summary of the method: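 Recombinant CA IX catalytic domain was preincubated with inhibitor for 15 min at room temperature. CO2 hydration was followed by stopped-flow with phenol red (0.2 mM, 557 nm) in 20 mM Hepes pH 7.5 with 20 mM Na2SO4, CO2 1.7–17 mM. Initial rates came from at least six traces of the first 5–10% of reaction, minus uncatalyzed rates. Inhibitor dilutions went down to 0.01 nM in water.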
# Carbonic anhydrase 9 [2] = target: T1, Carbonic anhydrase 9
# Carbonic anhydrase 1 = Carbonic anhydrase 1 (Homo sapiens, UniProt P00915); assay: Inhibition of full length human recombinant CA1 cytosolic isoform after 6 hrs by stopped-flow CO2 hydration method
# Carbonic anhydrase 2 [3] = target: Carbonic anhydrase 2 (Homo sapiens, UniProt P00918); assay: Inhibition of full length human recombinant CA2 cytosolic isoform after 6 hrs by stopped-flow CO2 hydration method
# Carbonic anhydrase 2 [4] = target: Carbonic anhydrase 2 (Homo sapiens, UniProt P00918, A65S/N67Q); assay: Inhibition of human CA2 Ala65Ser and Asn67Gln double mutant expressed in Escherichia coli strain BL21 (DE3) after 6 hrs by stopped-flow CO2 hydration method
# Summary of the method: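 CA II mutant mimicking the CA IX active site was expressed in E. coli BL21(DE3), IPTG-induced, and purified by His-trap, gel filtration and Mono-Q. Enzyme and inhibitor were preincubated 6 h at 4 °C. Stopped-flow CO2 hydration used phenol red (0.2 mM, 557 nm), 20 mM Hepes pH 7.5, 20 mM Na2SO4 and CO2 1.7–17 mM, with uncatalyzed rates subtracted. Three assays were run.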
# Sequence of Carbonic anhydrase 1 (P00915 whole entry, canonical isoform): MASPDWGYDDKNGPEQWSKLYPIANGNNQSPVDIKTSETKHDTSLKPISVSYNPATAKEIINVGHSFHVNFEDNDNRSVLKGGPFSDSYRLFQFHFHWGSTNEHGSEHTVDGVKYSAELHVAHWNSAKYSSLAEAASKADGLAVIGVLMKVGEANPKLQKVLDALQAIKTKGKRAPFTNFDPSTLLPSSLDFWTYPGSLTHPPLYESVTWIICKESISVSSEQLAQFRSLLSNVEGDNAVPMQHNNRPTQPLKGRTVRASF
inhibition (Carbonic anhydrase 9 [1]),Ki (Carbonic anhydrase 9 [2]) [µM],Ki (Carbonic anhydrase 1) [µM],Ki (Carbonic anhydrase 2 [3]) [µM],Ki (Carbonic anhydrase 2 [4]) [µM],SMILES
inactive,–,–,–,–,COc1cc2oc(=O)ccc2cc1[C@@H](O)CC(C)C
inactive,0.06,–,–,–,C[Si](C)(C)c1cn(-c2ccc3c(c2)C=CS(=O)(=O)O3)nn1
inactive,3.26,> 100,> 100,–,O=S1(=O)C=Cc2cc(Cl)cc(Cl)c2O1
inactive,0.275,–,> 100,2.37,O=S1(=O)C=Cc2cc(OCc3ccccc3)ccc2O1
inactive,0.086,–,–,–,CCOC(=O)c1cn(-c2ccc3c(c2)C=CS(=O)(=O)O3)nn1
inactive,0.074,–,–,–,O=S1(=O)C=Cc2cc(-n3cc(-c4ccc(OC(F)(F)F)cc4)nn3)ccc2O1
inactive,0.95,–,–,–,COC(=O)c1cn(-c2ccc3c(c2)C=CS(=O)(=O)O3)nn1
inactive,6.83,> 100,> 100,0.93,O=S1(=O)C=Cc2cc(Br)ccc2O1
inactive,3.77,–,> 100,–,O=[N+]([O-])c1ccc2c(c1)C=CS(=O)(=O)O2
inactive,–,–,–,–,O=c1ccc2ccccc2o1
inactive,0.049,–,–,–,COc1cccc(-c2cn(-c3ccc4c(c3)C=CS(=O)(=O)O4)nn2)c1
inactive,0.375,> 100,> 100,–,O=S1(=O)C=Cc2c(ccc3ccccc23)O1
inactive,0.018,–,–,–,COc1ccc(-c2cn(-c3ccc4c(c3)C=CS(=O)(=O)O4)nn2)cc1
inactive,0.048,–,–,–,O=S1(=O)C=Cc2cc(-n3cc(-c4cccc(C(F)(F)F)c4)nn3)ccc2O1
inactive,0.025,–,–,–,CCN(CC)Cc1cn(-c2ccc3c(c2)C=CS(=O)(=O)O3)nn1
inactive,0.058,–,–,–,O=S1(=O)C=Cc2cc(-n3cc(CO)nn3)ccc2O1
inactive,0.3,–,> 100,0.8,O=S1(=O)C=Cc2cc(O)ccc2O1
inactive,0.029,–,–,–,O=S1(=O)C=Cc2cc(-n3cc(-c4ccccc4)nn3)ccc2O1
inactive,0.046,–,–,–,Nc1ccc2c(c1)C=CS(=O)(=O)O2
